Reference: paper PMC3166240 (Cancer research, 2010)
One block for each compound: values may come before it.

What was measured:
[1] = tested on: Raji cells (human B-cell lymphoma) xenograft tumors; experiment: animal biodistribution study for 7 in Raji xenograft mice; assay type: in vivo, BALB/c nu/nu mice; settings: i.v.
Method in brief: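 Eleven female BALB/c nu/nu mice, 5–6 weeks old, were xenografted s.c. in the abdomen with 5 × 10⁶ Raji cells. Tumors were measured after three weeks. The ¹²⁵I-labeled test compound (4–6 μCi; 5 μg, 6 nmol) in normal saline was given i.v. via the tail vein. Mice were killed at 4, 24 and 48 h. Tissues were weighed and γ-counted (%ID/g). Mice were grouped afterwards by slow or fast blood clearance.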

α4β1 integrin [2] = target: T1, α4β1 integrin (Homo sapiens, UniProt P05556+P13612); experiment: cell adhesion competitive inhibition assay; assay type: cell-based
Method in brief: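 Wells were coated with neutravidin, then loaded with biotinylated CS-1 to immobilize the ligand, and blocked with BSA. Molt-4 cells (human T-cell leukemia, α4β1-bearing) were incubated in the wells with test compound. Wells were washed, formalin-fixed and crystal violet-stained, and absorbance was read at 570 nm. Percent inhibition came from concentration-dependent curves.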

α4β1 integrin [3] = target: T1, α4β1 integrin; experiment: in vitro binding studies of radioiodinated 8; settings: 125I-labelled

T1 sequence (P13612 34-1032): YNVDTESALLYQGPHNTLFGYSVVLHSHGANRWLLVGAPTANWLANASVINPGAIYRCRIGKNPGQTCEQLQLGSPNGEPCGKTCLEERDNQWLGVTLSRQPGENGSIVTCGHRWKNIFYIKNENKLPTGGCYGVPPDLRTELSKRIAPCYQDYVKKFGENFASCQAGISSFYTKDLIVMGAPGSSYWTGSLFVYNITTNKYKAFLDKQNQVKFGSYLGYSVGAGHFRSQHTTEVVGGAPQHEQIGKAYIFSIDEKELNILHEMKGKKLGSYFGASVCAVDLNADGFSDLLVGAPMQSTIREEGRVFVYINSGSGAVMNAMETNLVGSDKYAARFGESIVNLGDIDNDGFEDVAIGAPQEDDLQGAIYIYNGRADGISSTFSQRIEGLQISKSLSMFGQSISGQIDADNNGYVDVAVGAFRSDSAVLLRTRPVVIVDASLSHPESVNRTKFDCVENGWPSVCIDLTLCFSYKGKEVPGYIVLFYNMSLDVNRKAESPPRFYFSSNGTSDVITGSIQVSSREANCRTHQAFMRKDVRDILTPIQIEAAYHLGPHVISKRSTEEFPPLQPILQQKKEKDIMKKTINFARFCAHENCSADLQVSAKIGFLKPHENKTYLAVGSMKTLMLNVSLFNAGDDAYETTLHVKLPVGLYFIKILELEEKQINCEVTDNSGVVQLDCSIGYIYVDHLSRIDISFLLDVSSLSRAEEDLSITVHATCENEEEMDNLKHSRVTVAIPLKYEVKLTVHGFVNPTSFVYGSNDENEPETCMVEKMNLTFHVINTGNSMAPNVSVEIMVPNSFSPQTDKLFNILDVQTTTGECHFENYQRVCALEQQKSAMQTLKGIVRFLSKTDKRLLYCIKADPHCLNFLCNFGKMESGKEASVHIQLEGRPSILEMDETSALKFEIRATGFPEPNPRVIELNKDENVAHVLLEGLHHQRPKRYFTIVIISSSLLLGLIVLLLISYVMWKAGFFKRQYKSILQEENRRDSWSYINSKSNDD
T1 sequence (P05556 21-798): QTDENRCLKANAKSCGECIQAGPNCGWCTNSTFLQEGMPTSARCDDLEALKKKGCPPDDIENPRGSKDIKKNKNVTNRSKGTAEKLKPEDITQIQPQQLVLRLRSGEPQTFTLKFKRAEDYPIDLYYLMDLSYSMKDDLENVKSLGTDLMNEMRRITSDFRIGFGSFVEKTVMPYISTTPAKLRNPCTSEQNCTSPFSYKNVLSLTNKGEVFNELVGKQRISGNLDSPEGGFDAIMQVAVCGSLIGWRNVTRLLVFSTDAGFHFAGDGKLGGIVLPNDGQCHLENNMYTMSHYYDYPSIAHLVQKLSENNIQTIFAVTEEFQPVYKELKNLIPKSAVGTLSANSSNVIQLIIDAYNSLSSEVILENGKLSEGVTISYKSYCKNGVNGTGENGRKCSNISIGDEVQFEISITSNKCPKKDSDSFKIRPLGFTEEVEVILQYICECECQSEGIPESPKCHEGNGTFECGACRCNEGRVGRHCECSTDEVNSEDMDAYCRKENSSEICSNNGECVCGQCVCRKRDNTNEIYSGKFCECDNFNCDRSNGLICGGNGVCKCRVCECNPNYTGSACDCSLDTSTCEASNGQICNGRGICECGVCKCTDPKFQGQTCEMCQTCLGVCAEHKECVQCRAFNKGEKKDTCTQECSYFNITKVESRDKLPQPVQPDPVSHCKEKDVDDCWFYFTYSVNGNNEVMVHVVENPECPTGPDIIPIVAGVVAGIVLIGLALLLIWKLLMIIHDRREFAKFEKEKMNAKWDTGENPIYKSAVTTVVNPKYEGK

Compound: NC(=O)C1(NC(=O)[C@H](CCC(=O)O)NC(=O)[C@H](CCCCNC(=O)/C=C/c2cccnc2)NC(=O)c2ccc(Nc3nc4cc([125I])ccc4[nH]3)cc2)CCCCC1 [compound 7, [^125I]-(S)-6-(1-Carbamoylcyclohexylamino)-5-[(S)-2-{4-(5-iodo-1H-benzo[d]imidazol-2-ylamino)-benzamido]-6-[(E)-3-(pyridin-3-yl)acrylamido}hexanamido]-6-oxo-hexanoic Acid]
major dose accumulated in liver, spleen and marrow ([1]; fast blood clearance mice (3 at 24 h, 2 at 48 h)): 25 % ID/g | tumor uptake ([1]; fast blood clearance mice): less than 1.5 % ID/g | still circulating in the blood ([1]; slow blood clearance mice (2 at 24 h, 1 at 48 h)): approximately 15% | liver, spleen and marrow uptakes ([1]; slow blood clearance mice, 48 h): less than 8 % ID/g | tumor uptake ([1]; slow blood clearance mice): greater than 6 % ID/g | reduced in vitro affinity for α4β1 integrin compared to the bromo analogue 5 (α4β1 integrin [2]; compared with 5): nearly ten-fold

Compound: NC(=O)[C@H](Cc1ccc(O)c([125I])c1)C(=O)NC(=O)C1(NC(=O)[C@H](CCC(=O)O)NC(=O)[C@H](CCCCNC(=O)/C=C/c2cccnc2)NC(=O)c2ccc(Nc3nc4cc(Br)ccc4[nH]3)cc2)CCCCC1 [compound 8, [^125I]-(S)-6-[1-{(S)-3-Amino-2-(4-hydroxy-3-iodobenzyl)-3-oxopropanoyl-carbamoyl}cyclohexylamino]-5-[(S)-2-{4-(5-bromo-1H-benzo[d]imidazol-2-ylamino)benzamido]-6-[(E)-3-(pyridin-3-yl)-acrylamido}hexanamido]-6-oxohexanoic Acid]
in vitro binding (α4β1 integrin [3]): < 4%

Compound: (S)-6-(1-Carbamoylcyclohexylamino)-5-[(S)-2-{4-(5-iodo-1H-benzo[d]imidazol-2-ylamino)benz-amido]-6-[(E)-3-(pyridin-3-yl)acrylamido}hexanamido]-6-oxohexanoic Acid [compound 6]
fold less potent than the fluoro (3), chloro (4), and bromo (5) analogues (α4β1 integrin [2]; compared with 3, 4, 5): approximately 10 fold | fold more potent than the unsubstituted (15a) and methyl analogues (15b) (α4β1 integrin [2]; compared with 15a, 15b): 100 fold

fold less potent than previous leads (α4β1 integrin [2]; compared with previous leads): 2 fold
Compound: NC(=O)C1(NC(=O)[C@H](CCCC(=O)O)NC(=O)[C@H](CCCCNC(=O)/C=C/c2cccnc2)NC(=O)c2ccc(Nc3nc4cc(Br)ccc4[nH]3)cc2)CCCCC1 [compound 5, (S)-5-[(S)-2-{4-(5-Bromo-1H-benzo[d]imidazol-2-ylamino}benzamido]-6-[(E)-3-(pyridin-3-yl)-acrylamido}hexanamido]-6-(1-carbamoylcyclohexylamino)-6-oxo-hexanoic Acid]
